Results taken from ChEMBL document CHEMBL4400546, “A Cinchona Alkaloid Antibiotic That Appears To Target ATP Synthase in Streptococcus pneumoniae” (J Med Chem, 2019).
Converted amounts (≈) assume the structure as drawn. The source made the active and inactive calls. The calls are words filed in the database; no cut-off is given here.

Experiments:
[1] = tested on: Streptococcus pneumoniae; test: Bactericidal activity against Streptococcus pneumoniae D39 assessed as fold reduction in CFU at 5 times MIC after 3 hrs by time-kill assay relative to control; format: functional
Method in brief: (§1)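 Time-kill in S. pneumoniae D39 at multiples of MIC. Killing is followed by OD620 up to 18 h, with CFU determined at each time point by plating. Vancomycin is the positive control. Four independent experiments.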

[2] = tested on: Streptococcus pneumoniae; test: Antibacterial activity against optochin-resistant Streptococcus pneumoniae R6 expressing atpE G145A mutant after 20 hrs by CLSI-based microdilution method; format: functional; conditions: R6, 20 h
[3] = tested on: Streptococcus pneumoniae; test: Bacteriostatic activity against Streptococcus pneumoniae D39 at 1 to 5 times MIC using 10^7CFU inoculum after 18 hrs by time-kill assay; format: functional, organism-based; method in brief: as §1
[4] = tested on: Streptococcus pneumoniae; test: Antibacterial activity against Streptococcus pneumoniae D39 after 20 hrs by CLSI-based microdilution method; format: functional; conditions: D39, 20 h
[5] = tested on: Streptococcus pneumoniae; test: Antibacterial activity against amoxicillin/penicillin/cefotaxime/erythromycin/tetracycline-resistant Streptococcus pneumoniae TH2784 (19F) after 20 hrs by CLSI-based microdilution method; format: functional
[6] = tested on: Streptococcus pneumoniae; test: Bacteriostatic activity against Streptococcus pneumoniae D39 at 1 to 5 times MIC after 18 hrs by time-kill assay; format: functional, organism-based; method in brief: as §1
[7] = tested on: Streptococcus pneumoniae D39; test: Inhibition of wild-type Streptococcus pneumoniae D39 ATP synthase atpE assessed as intracellular pH at 0.25 ug/ml measured at 5 mins by pH-sensitive GFP-based fluorescence assay (reference value: 7.34 +/- 0.04); format: cell-based
Method in brief: (§2)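 S. pneumoniae D39 WT and isogenic atpE G142C or G145A mutants carry a plasmid-borne ratiometric pH-sensitive GFP biosensor. Cells are in PBS pH 7.2 with 10 mM glucose and are treated with compound, DMSO (0.5% v/v) or CCCP (10 µM). Intracellular pH is read immediately and at 5-min intervals. Two independent experiments, each in triplicate.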

[8] = tested on: Streptococcus mitis; test: Antibacterial activity against Streptococcus mitis ST138 after 20 hrs by CLSI-based microdilution method; format: functional; conditions: ST138, 20 h
[9] = tested on: Streptococcus pyogenes; test: Antibacterial activity against Streptococcus pyogenes ST157 after 20 hrs by CLSI-based microdilution method; format: functional; conditions: ST157, 20 h
[10] = Cytotoxicity against human HepG2 cells assessed as reduction in cell viability after 48 hrs by Alamar Blue assay; format: cell-based
[11] = Mitochondrial toxicity in human HepG2 cells assessed as reduction in cell viability after 24 hrs in presence of glucose by CellTiter-Glo assay; format: cell-based
Method in brief: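 HepG2 cells grown in DMEM with 10 mM glucose, treated 24 h; viability read by CellTiter-Glo luminescence. Value is the concentration giving 90% loss of viability (CC90) from dose-response curves, top concentration 300 µM.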

[12] = tested on: Streptococcus pneumoniae; test: Antibacterial activity against penicillin/erythromycin/meropenem/tetracycline-resistant Streptococcus pneumoniae TH2863 (19F) after 20 hrs by CLSI-based microdilution method; format: functional
[13] = tested on: Streptococcus pneumoniae D39; test: Inhibition of wild-type Streptococcus pneumoniae D39 ATP synthase atpE G142C mutant assessed as change in intracellular pH at 0.25 ug/ml measured at 5 mins by pH-sensitive GFP-based fluorescence assay (reference value: 7.34 +/- 0.04); format: cell-based; method in brief: as §2
[14] = tested on: Streptococcus pneumoniae; test: Antibacterial activity against amoxicillin/penicillin/erythromycin/ertapenem/moxifloxacin/cefotaxime-resistant Streptococcus pneumoniae TH2889 (6B) after 20 hrs by CLSI-based microdilution method; format: functional
[15] = tested on: Streptococcus pneumoniae; test: Potentiation of rifampicin-induced antibacterial activity against Streptococcus pneumoniae D39 at 2 times MIC after 20 hrs by checkerboard assay; format: functional
Method in brief: (§3)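 Checkerboard combination assay in S. pneumoniae D39 with the partner antibiotic. Fractional inhibitory concentration indices were calculated, and the minimum FICI was taken per combination. Three to four independent checkerboards were run.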

[16] = tested on: Streptococcus pneumoniae D39; test: Inhibition of wild-type Streptococcus pneumoniae D39 ATP synthase atpE assessed as intracellular pH at 0.0625 ug/ml measured at 5 mins by pH-sensitive GFP-based fluorescence assay (reference value: 7.34 +/- 0.04); format: cell-based; method in brief: as §2
[17] = tested on: Streptococcus pneumoniae; test: Potentiation of penicillin-induced antibacterial activity against Streptococcus pneumoniae D39 at 2 times MIC after 20 hrs by checkerboard assay; format: functional; method in brief: as §3
[18] = tested on: Streptococcus pneumoniae D39; test: Inhibition of wild-type Streptococcus pneumoniae D39 ATP synthase atpE assessed as intracellular pH at 0.25 ug/ml measured at 10 mins by pH-sensitive GFP-based fluorescence assay (reference value: 7.34 +/- 0.04); format: cell-based; method in brief: as §2
[19] = tested on: Acinetobacter baumannii; test: Antibacterial activity against Acinetobacter baumannii TH9781 after 20 hrs by CLSI-based microdilution method; format: functional; conditions: TH9781, 20 h
[20] = tested on: Streptococcus pneumoniae; test: Antibacterial activity against Streptococcus pneumoniae R6 after 20 hrs by CLSI-based microdilution method; format: functional; conditions: R6, 20 h
[21] = tested on: Pseudomonas aeruginosa; test: Antibacterial activity against Pseudomonas aeruginosa TH4090 after 20 hrs by CLSI-based microdilution method; format: functional; conditions: TH4090, 20 h
[22] = tested on: Streptococcus pneumoniae; test: Bacteriostatic activity against Streptococcus pneumoniae D39 assessed as resistant frequency at 4 to 16 times MIC after 24 hrs by time-kill assay; format: functional, organism-based
[23] = tested on: Streptococcus pneumoniae; test: Bacteriostatic activity against Streptococcus pneumoniae D39 up 100 times MIC after 18 hrs by time-kill assay; format: functional, organism-based; method in brief: as §1
[24] = tested on: Mycobacterium tuberculosis; test: Antibacterial activity against Mycobacterium tuberculosis H37Rv after […] by CLSI-based microdilution method; format: functional
[25] = tested on: Streptococcus pneumoniae; test: Potentiation of levofloxacin-induced antibacterial activity against Streptococcus pneumoniae D39 at 2 times MIC after 20 hrs by checkerboard assay; format: functional; method in brief: as §3
[26] = tested on: Streptococcus pneumoniae D39; test: Inhibition of wild-type Streptococcus pneumoniae D39 ATP synthase atpE assessed as intracellular pH at 8 ug/ml measured at 5 mins by pH-sensitive GFP-based fluorescence assay (reference value: 7.34 +/- 0.04); format: cell-based; method in brief: as §2
[27] = tested on: Streptococcus pneumoniae; test: Bactericidal activity against Streptococcus pneumoniae D39 after 24 hrs; format: functional; conditions: D39, 24 h
[28] = tested on: Streptococcus pneumoniae; test: Antibacterial activity against optochin-resistant Streptococcus pneumoniae R6 expressing atpE G142C mutant after 20 hrs by CLSI-based microdilution method; format: functional; conditions: R6, 20 h
[29] = tested on: Streptococcus pneumoniae D39; test: Inhibition of wild-type Streptococcus pneumoniae D39 ATP synthase atpE assessed as intracellular pH at 0.25 ug/ml measured at 15 mins by pH-sensitive GFP-based fluorescence assay (reference value: 7.34 +/- 0.04); format: cell-based; method in brief: as §2
[30] = tested on: Enterobacter cloacae; test: Antibacterial activity against Enterobacter cloacae TH11715 after 20 hrs by CLSI-based microdilution method; format: functional; conditions: TH11715, 20 h
[31] = tested on: Streptococcus pneumoniae; test: Antibacterial activity against amoxicillin/penicillin/chloramphenicol/erythromycin/meropenem/cefotaxime-resistant Streptococcus pneumoniae TH2582 (19A) after 20 hrs by CLSI-based microdilution method; format: functional
[32] = tested on: Streptococcus pneumoniae D39; test: Inhibition of wild-type Streptococcus pneumoniae D39 ATP synthase atpE G142C mutant assessed as reduction in intracellular pH at >0.25 to 8 ug/ml measured at 5 mins by pH-sensitive GFP-based fluorescence assay; format: cell-based; method in brief: as §2
[33] = tested on: Streptococcus pneumoniae D39; test: Inhibition of wild-type Streptococcus pneumoniae D39 ATP synthase atpE G145 mutant assessed as reduction in intracellular pH at >2 ug/ml measured at 5 mins by pH-sensitive GFP-based fluorescence assay; format: cell-based; method in brief: as §2
[34] = tested on: Staphylococcus aureus; test: Antibacterial activity against Staphylococcus aureus TH4114 after 20 hrs by CLSI-based microdilution method; format: functional; conditions: TH4114, 20 h
[35] = Mitochondrial toxicity in human HepG2 cells assessed as reduction in cell viability after 24 hrs in presence of galactose by CellTiter-Glo assay; format: cell-based
Method in brief: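 HepG2 cells are grown in DMEM supplemented with 10 mM galactose or 10 mM glucose and treated for 24 h. Viability is read by CellTiter-Glo luminescence. The CC90 is the concentration inhibiting 90% of cell viability, taken from dose–response curves. Oligomycin and tamoxifen serve as controls.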

[36] = tested on: Streptococcus pneumoniae D39; test: Inhibition of wild-type Streptococcus pneumoniae D39 ATP synthase atpE assessed as intracellular pH at 0.0625 ug/ml measured immediately post treatment by pH-sensitive GFP-based fluorescence assay (reference value: 7.34 +/- 0.04); format: cell-based; method in brief: as §2
[37] = tested on: Escherichia coli; test: Antibacterial activity against Escherichia coli TH4746 after 20 hrs by CLSI-based microdilution method; format: functional; conditions: TH4746, 20 h
[38] = tested on: Klebsiella pneumoniae; test: Antibacterial activity against Klebsiella pneumoniae ATCC 13883 after 20 hrs by CLSI-based microdilution method; format: functional; conditions: ATCC 13883, 20 h
[39] = tested on: Streptococcus pneumoniae; test: Potentiation of vancomycin-induced antibacterial activity against Streptococcus pneumoniae D39 at 2 times MIC after 20 hrs by checkerboard assay; format: functional; method in brief: as §3
[40] = tested on: Enterococcus faecium; test: Antibacterial activity against Enterococcus faecium TH6064 after 20 hrs by CLSI-based microdilution method; format: functional; conditions: TH6064, 20 h

CN[C@H](CC(C)C)C(=O)N[C@H]1C(=O)N[C@@H](CC(N)=O)C(=O)N[C@H]2C(=O)N[C@H]3C(=O)N[C@H](C(=O)N[C@H](C(=O)O)c4cc(O)cc(O)c4-c4cc3ccc4O)[C@H](O)c3ccc(c(Cl)c3)Oc3cc2cc(c3O[C@@H]2O[C@H](CO)[C@@H](O)[C@H](O)[C@H]2O[C@H]2C[C@](C)(N)[C@H](O)[C@H](C)O2)Oc2ccc(cc2Cl)[C@H]1O [VANCOMYCIN]
fold change (FC) [1]: 1000

CC=C1C[N@]2CC[C@H]1C[C@H]2[C@H](O)c1ccnc2ccc(OC3CCC3)cc12
MIC [2]: 4 µg/mL (≈ 11 µM)
Activity [3]: Active
MIC [4]: 0.7 µM (≈ 0.255 µg/mL)
MIC [5]: 0.5 µg/mL (≈ 1.37 µM)
Activity [6]: Active
pH [7]: 6.82
MIC [8]: 16 µg/mL (≈ 43.9 µM)
MIC [9]: 32 µg/mL (≈ 87.8 µM)
CC50 at 48 h [10]: 56 µM
CC90 at 24 h [11]: 150 µM
MIC [12]: 0.5 to 1 µg/mL (≈ 1.37 to 2.74 µM)
deltapH [13]: < 0.03
MIC [14]: 0.5 µg/mL (≈ 1.37 µM)
FIC [15]: 0.63 - 1
pH [16]: 7.02
FIC [17]: 0.63 - 1
pH [18]: 6.68
MIC [19]: 128 µg/mL (≈ 351 µM)
MIC [20]: 0.5 µg/mL (≈ 1.37 µM)
MIC [21]: > 128 µg/mL
Activity [22]: Active
Activity [23]: Active
MIC [24]: > 256 µg/mL
FIC [25]: 0.63 - 1
pH [26]: 6.66
MBC [27]: 1 to 2 µg/mL (≈ 2.74 to 5.49 µM)
MIC [28]: 8 to 16 µg/mL (≈ 21.9 to 43.9 µM)
deltapH [29]: -0.52
MIC [30]: > 128 µg/mL
MIC [31]: 0.25 to 0.5 µg/mL (≈ 0.686 to 1.37 µM)
inhibition [32]: Active
inhibition [33]: Active
MIC [34]: 128 µg/mL (≈ 351 µM)
CC90 at 24 h [35]: 150 µM
pH [36]: 7.11
MIC [37]: > 128 µg/mL
MIC [38]: 128 µg/mL (≈ 351 µM)
FIC [39]: 0.63 - 1
MIC [40]: 64 to 128 µg/mL (≈ 176 to 351 µM)
